In ChEMBL document CHEMBL1128446, “Pyrazinoic acid esters with broad spectrum in vitro antimycobacterial activity” (1995):
Values after ≈ are worked out from the molar mass of the structure shown.

Experiments:
Assay type in all cases: functional
Mycobacterium avium [1] = test: Minimum Inhibitory Concentration in clinical isolates against Mycobacterium avium complex 101
In short: (§1)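 Broth macrodilution in tubes of modified Middlebrook 7H10 broth (agar and malachite green omitted) with 10% OADC and 0.05% Tween 80 at pH 5.8. Cultures were grown 3 days at 37 °C on a rotary shaker, then diluted with 7H10 broth to 1 Klett unit/mL. Stocks were made in water or DMSO and filter-sterilised; 2-fold serial dilutions were tested. Tubes shaken 7–10 days at 37 °C, with a drug-free control. MIC = lowest concentration (μg/mL) with no visible turbidity.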

Mycobacterium avium [2] = test: Minimum Inhibitory Concentration against clinical isolates of Mycobacterium avium complex ATCC 49601; in short: as §1
[3] = test system: Mycobacterium tuberculosis; test: Minimum Inhibitory Concentration against Mycobacterium tuberculosis ATCC 35801; in short: as §1
Mycobacterium kansasii = test: Minimum Inhibitory Concentration against clinical isolates of Mycobacterium kansasii S
In short: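 Grown 3 days at 37 °C on a rotary shaker in modified Middlebrook 7H10 broth (agar and malachite green omitted) with 10% OADC and 0.05% Tween 80. Diluted to 1 Klett unit/mL. Tubes held serial 2-fold dilutions in 7H10 broth at pH 5.8, from stocks in water or DMSO, and were shaken at 37 °C for 7–10 days with a drug-free control. MIC was the lowest concentration with no visible turbidity.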

[4] = test system: Mycobacterium tuberculosis; test: Minimum Inhibitory Concentration against Mycobacterium tuberculosis ATCC 27294; details: Mycobacterium tuberculosis, ATCC 27294; read-out: MIC; in short: as §1

Structure (SMILES) | MIC (Mycobacterium avium [1]) [µg/mL] | MIC (Mycobacterium avium [2]) [µg/mL] | MIC [3] [µg/mL] | MIC (Mycobacterium kansasii) [µg/mL] | MIC [4] [µg/mL]
CCCCCCOC(=O)c1cnc(F)cn1 | 64 (≈ 283 µM) | 64 (≈ 283 µM) | 4 (≈ 17.7 µM) | 8 (≈ 35.4 µM) | 
CCCCCCCC(C)(CCCCC)OC(=O)c1cnc(Cl)cn1 (stereo not given) | > 64 | > 64 | 4 (≈ 11.3 µM) |  | 2 (≈ 5.64 µM)
CCCOC(=O)c1cnc(C)cn1 | > 64 | > 64 | 4 (≈ 22.2 µM) | 8 (≈ 44.4 µM) | 2 (≈ 11.1 µM)
CCCCCCCCCCOC(=O)c1cnc(F)cn1 | 32 (≈ 113 µM) | 32 (≈ 113 µM) | 4 (≈ 14.2 µM) | 1 (≈ 3.54 µM) | 2 (≈ 7.08 µM)
COC(=O)c1cnccn1 |  | > 256 | 16 (≈ 116 µM) | > 64 | < 8
CC(C)COC(=O)c1cnc(Cl)cn1 | 64 (≈ 298 µM) | 64 (≈ 298 µM) | 0.25 (≈ 1.16 µM) | < 1 | 2 (≈ 9.32 µM)
CCCCCCC(C)(C)OC(=O)c1cnc(Cl)cn1 | 64 (≈ 225 µM) | 64 (≈ 225 µM) | 4 (≈ 14 µM) | 1 (≈ 3.51 µM) | 0.25 (≈ 0.878 µM)
CCCCCCC(C)(CCCCCC)OC(=O)c1cnc(Cl)cn1 | > 64 | 16 (≈ 45.1 µM) | 0.5 (≈ 1.41 µM) | 2 (≈ 5.64 µM) | 0.25 (≈ 0.704 µM)
CCCCCCCCC(C)OC(=O)c1cnc(Cl)cn1 (stereo not given) | 32 (≈ 107 µM) | 32 (≈ 107 µM) | 0.5 (≈ 1.67 µM) | < 0.12 | 0.06 (≈ 0.201 µM)
CCCCCCCCCC(C)(C)OC(=O)c1cnc(Cl)cn1 | 256 (≈ 783 µM) | 256 (≈ 783 µM) | 1 (≈ 3.06 µM) | 0.5 (≈ 1.53 µM) | 8 (≈ 24.5 µM)
CCCCCC(C)(CCCCC)OC(=O)c1cnc(Cl)cn1 | 64 (≈ 196 µM) | 64 (≈ 196 µM) | 8 (≈ 24.5 µM) | 8 (≈ 24.5 µM) | 8 (≈ 24.5 µM)
COC(=O)c1cnc(C)cn1 | > 256 | > 256 | 8 (≈ 52.6 µM) | 32 (≈ 210 µM) | 16 (≈ 105 µM)
CCCCCCC(C)(CCCC)OC(=O)c1cnc(Cl)cn1 (stereo not given) | > 256 |  | 8 (≈ 24.5 µM) | 4 (≈ 12.2 µM) | 4 (≈ 12.2 µM)
CCCCCCCCC(CC)OC(=O)c1cnc(Cl)cn1 (stereo not given) | 64 (≈ 205 µM) | 32 (≈ 102 µM) | 0.25 (≈ 0.799 µM) | < 0.03 | 0.5 (≈ 1.6 µM)
O=C(OCc1ccccc1)c1cnccn1 | 64 (≈ 299 µM) | 64 (≈ 299 µM) | 1 (≈ 4.67 µM) | 1 (≈ 4.67 µM) | < 1
CCCCCC(C)(CCCC)OC(=O)c1cnc(Cl)cn1 (stereo not given) | 256 (≈ 818 µM) | 256 (≈ 818 µM) | 8 (≈ 25.6 µM) | 16 (≈ 51.1 µM) | 4 (≈ 12.8 µM)
CCCCCCCCCCCOC(=O)c1cnc(Cl)cn1 | 16 (≈ 51.1 µM) | 8 (≈ 25.6 µM) | 0.5 (≈ 1.6 µM) | 0.06 (≈ 0.192 µM) | 0.25 (≈ 0.799 µM)
COC(=O)c1cnc(F)cn1 | 64 (≈ 410 µM) | 64 (≈ 410 µM) | 8 (≈ 51.2 µM) | 8 (≈ 51.2 µM) | 4 (≈ 25.6 µM)
CC(C)(OC(=O)c1cnc(Cl)cn1)c1ccccc1 |  |  | 16 (≈ 57.8 µM) | 16 (≈ 57.8 µM) | 16 (≈ 57.8 µM)
CCCCCCCC(OC(=O)c1cnc(Cl)cn1)C(C)(C)C (stereo not given) | > 256 |  | 2 (≈ 6.12 µM) | 0.25 (≈ 0.765 µM) | 0.5 (≈ 1.53 µM)
O=C(OCc1ccc(Br)cc1)c1cnc(Cl)cn1 | 32 (≈ 97.7 µM) | 64 (≈ 195 µM) | 1 (≈ 3.05 µM) | 0.125 (≈ 0.382 µM) | 1 (≈ 3.05 µM)

Structure (SMILES) | MIC (Mycobacterium avium [1]) [µg/mL] | MIC (Mycobacterium avium [2]) [µg/mL] | MIC [3] [µg/mL] | MIC (Mycobacterium kansasii) [µg/mL] | MIC [4] [µg/mL]
CCCCC(OC(=O)c1cnc(Cl)cn1)c1ccccc1 (stereo not given) | 128 (≈ 420 µM) | 64 (≈ 210 µM) | 2 (≈ 6.56 µM) | 1 (≈ 3.28 µM) | 4 (≈ 13.1 µM)
CCCCCCCCCCCCCCCOC(=O)c1cnccn1 | 32 (≈ 95.7 µM) | 8 (≈ 23.9 µM) | 0.12 (≈ 0.359 µM) | 1 (≈ 2.99 µM) | 0.06 (≈ 0.179 µM)
CC(C)(C)C(OC(=O)c1cnc(Cl)cn1)c1ccccc1 (stereo not given) | 128 (≈ 420 µM) | 256 (≈ 840 µM) | 4 (≈ 13.1 µM) | 2 (≈ 6.56 µM) | 4 (≈ 13.1 µM)
O=C(Oc1c(Br)cc(Br)cc1Br)c1cnccn1 | 128 (≈ 293 µM) | 128 (≈ 293 µM) | 32 (≈ 73.2 µM) | 64 (≈ 146 µM) | 32 (≈ 73.2 µM)
Cc1cc(C(C)(C)C)c(OC(=O)c2cnccn2)c(C(C)(C)C)c1 | > 1020 | > 1020 |  | > 16 | 128 (≈ 392 µM)
CCCCCCCCCCC(OC(=O)c1cnc(Cl)cn1)C(C)(C)C (stereo not given) | > 256 | 256 (≈ 694 µM) | 8 (≈ 21.7 µM) | 4 (≈ 10.8 µM) | 16 (≈ 43.4 µM)
CCCCCCCC(C)(CCCC)OC(=O)c1cnc(Cl)cn1 (stereo not given) | > 256 | > 256 | 8 (≈ 23.5 µM) | 16 (≈ 46.9 µM) | 4 (≈ 11.7 µM)
CC(C)COC(=O)c1cnccn1 | 256 (≈ 1420 µM) |  | 16 (≈ 88.8 µM) | > 64 | < 8
CCOC(=O)c1cnc(Cl)cn1 | 128 (≈ 686 µM) | 128 (≈ 686 µM) | 2 (≈ 10.7 µM) | 2 (≈ 10.7 µM) | 1 (≈ 5.36 µM)
CCCCCCC(C)OC(=O)c1cnc(Cl)cn1 (stereo not given) | 8 (≈ 29.5 µM) | 16 (≈ 59.1 µM) | 0.25 (≈ 0.923 µM) | < 0.015 | 0.06 (≈ 0.222 µM)
CCCCCCCCCC(C)OC(=O)c1cnc(Cl)cn1 (stereo not given) | 16 (≈ 51.1 µM) | 16 (≈ 51.1 µM) | 0.125 (≈ 0.4 µM) | 0.25 (≈ 0.799 µM) | 0.25 (≈ 0.799 µM)
CCCCCC(CC)OC(=O)c1cnc(C)cn1 (stereo not given) | 64 (≈ 256 µM) | 64 (≈ 256 µM) | 0.5 (≈ 2 µM) | 4 (≈ 16 µM) | 1 (≈ 3.99 µM)
O=C(OCc1ccccc1)c1cnc(Cl)cn1 | 8 (≈ 32.2 µM) | 4 (≈ 16.1 µM) | 0.5 (≈ 2.01 µM) | 1 (≈ 4.02 µM) | 1 (≈ 4.02 µM)
CC(C)(C)OC(=O)c1cnc(Cl)cn1 | 128 (≈ 596 µM) | 128 (≈ 596 µM) | 0.5 (≈ 2.33 µM) | < 1 | 0.25 (≈ 1.16 µM)
O=C(Oc1cccc2ccccc12)c1cnccn1 | 128 (≈ 511 µM) | 64 (≈ 256 µM) |  | > 16 | 8 (≈ 32 µM)
O=C(OCCc1ccccc1)c1cnc(Cl)cn1 | 32 (≈ 122 µM) | 8 (≈ 30.5 µM) | 1 (≈ 3.81 µM) | 0.25 (≈ 0.952 µM) | 1 (≈ 3.81 µM)
CC(OC(=O)c1cnc(Cl)cn1)c1ccc(Br)cc1 (stereo not given) | 32 (≈ 93.7 µM) | 16 (≈ 46.8 µM) | 8 (≈ 23.4 µM) | 0.25 (≈ 0.732 µM) | 2 (≈ 5.85 µM)
CCCOC(=O)c1cnc(Cl)cn1 | 16 (≈ 79.8 µM) | 16 (≈ 79.8 µM) | < 0.03 | 0.25 (≈ 1.25 µM) | 0.06 (≈ 0.299 µM)
CCCCCCCOC(=O)c1cnc(Cl)cn1 | 8 (≈ 31.2 µM) | 16 (≈ 62.3 µM) | < 0.03 | < 0.03 | 0.06 (≈ 0.234 µM)
CCC(C)(CC)OC(=O)c1cnc(Cl)cn1 | > 256 | 256 (≈ 1050 µM) | 8 (≈ 33 µM) | 2 (≈ 8.24 µM) | 8 (≈ 33 µM)
CCCCCCOC(=O)c1cnc(Cl)cn1 | 32 (≈ 132 µM) | 16 (≈ 65.9 µM) | 0.125 (≈ 0.515 µM) | 0.015 (≈ 0.0618 µM) | 0.125 (≈ 0.515 µM)
